This is an account of results in ChEMBL document CHEMBL1126147 (J Med Chem, 1992).

Test [1] has as its target T1, Aldo-keto reductase family 1 member B1 (Homo sapiens, UniProt P15121). Description: In vitro inhibitory activity against aldose reductase isolated from human placenta.
Test [2] concerns Rattus norvegicus. Description: In vivo inhibition of sorbitol accumulation in the sciatic nerve in streptozotocin induced diabetic rat model at a concentration of 10 mg/kg; NS=not significant. The class given is functional, organism-based. Further details: dose 10 mg/kg. In short, it runs like this:
(§1)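 Rats (n = 4) were made diabetic with a single iv dose of streptozotocin (86 mg/kg). Compound was given by oral gavage at 4, 7 and 24 h. Animals were killed at 27 h and sciatic nerve sorbitol measured. Percent inhibition is relative to untreated diabetic rats (n = 4), with significance by Student's t test (p < 0.05).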

Test [3] concerns Rattus norvegicus. The test can be described thus: In vivo inhibition of sorbitol accumulation in the sciatic nerve in streptozotocin induced diabetic rat model at a concentration of 25 mg/kg; NS=not significant. It is filed as functional, organism-based. Also on record: dose 25 mg/kg. In a few lines:
as §1

For test [4], the system named is Rattus norvegicus. The test can be described thus: In vivo inhibition of sorbitol accumulation in the sciatic nerve in streptozotocin induced diabetic rat model at a concentration of 10 mg/kg. The class given is functional. In a few lines:
as §1

Test [5] has as its target T1, Aldo-keto reductase family 1 member B1. The test can be described thus: In vitro inhibitory activity against aldose reductase isolated from human placenta at 10e-5 M. In a few lines:
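Aldose reductase purified from human placenta; DL-glyceraldehyde as substrate with NADPH as cofactor; enzyme inhibition measured in vitro.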

Test [6] deals with Rattus norvegicus. The test can be described thus: In vivo inhibition of sorbitol accumulation in the sciatic nerve in streptozotocin induced diabetic rat model at a concentration of 25 mg/kg. The class given is functional. In a few lines:
as §1

Test [7] has as its system Rattus norvegicus. The test can be described thus: In vivo inhibition of sorbitol accumulation in the sciatic nerve in streptozotocin induced diabetic rat model at a concentration of 100 mg/kg. It is filed as functional. In a few lines: as §1

Calls of active or inactive are those of the source. The calls are words filed in the database; no cut-off is given here. Where only a bound is given, the exact number is not on record here.

As for `O=C(O)Cc1nn(CC(=O)Nc2cccc(Cl)c2)c(=O)c2ccccc12`, half-maximal inhibition in test [1] (IC50) was put at 13 nM.

The molecule `O=C(O)Cc1nn(Cc2nc(-c3c(F)cccc3Cl)no2)c(=O)c2ccccc12` yielded an IC50 in test [1] of 240 nM.

Molecule `O=C(O)Cc1nn(Cc2cc3cc(Cl)ccc3s2)c(=O)c2ccccc12` came in with an IC50 in test [1] of 250 nM.

In turn, `O=C(O)Cc1nn(Cc2snc3ccccc23)c(=O)c2ccccc12` gave a concentration for half-maximal inhibition (IC50) in test [1] of 720 nM.

Turning to `Cc1ccccc1-c1noc(Cn2nc(CC(=O)O)c3ccccc3c2=O)n1`, in test [1], the IC50 came to 64 nM. Moreover, in the test on Rattus norvegicus [2], the inhibition result is “inactive”.

As for `O=C(O)Cc1nn(Cc2cc3cc([N+](=O)[O-])ccc3s2)c(=O)c2ccccc12`, in test [1], the IC50 worked out at 2200 nM. Moreover, the inhibition entry in the test on Rattus norvegicus [2] was “inactive”.

The molecule `COc1ccccc1-c1noc(Cn2nc(CC(=O)O)c3ccccc3c2=O)n1` had an IC50 in test [1] of 470 nM. Moreover, in the test with Rattus norvegicus [3], the inhibition result was “inactive”.

Take `O=C(O)Cc1nn(Cc2csc(-c3ccccc3)n2)c(=O)c2ccccc12`: in test [1], the midpoint of inhibition, the IC50, lay at 8200 nM.

In test [1], `O=C(O)Cc1nn(Cc2nc(-c3ccccc3)ns2)c(=O)c2ccccc12` gave a half-inhibitory concentration (IC50) of 2200 nM.

For the molecule `O=C(O)Cc1nn(Cc2nc(-c3ccccc3Br)no2)c(=O)c2ccccc12`, the IC50 in test [1] was determined as 6.5 nM. This molecule returned an inhibition in vivo at 10 mg/kg with Rattus norvegicus [4] of 27%.

The molecule `COc1cc(NC(=O)Cn2nc(CC(=O)O)c3ccccc3c2=O)cc(OC)c1OC` registered an inhibition in test [5] of 20%.

In test [1], `O=C(O)Cc1nn(Cc2nc3cc(Cl)ccc3o2)c(=O)c2ccccc12` returned a half-maximal inhibitory concentration (IC50) of 78 nM. Besides, in the test with Rattus norvegicus [4], 10 mg/kg produced 72% inhibition in vivo.

For the molecule `O=C(O)Cc1nn(Cc2cc3cc(F)ccc3s2)c(=O)c2ccccc12`, the IC50 in test [1] is 150 nM. The molecule also yielded an inhibition in vivo at 25 mg/kg with Rattus norvegicus [6] of 49%.

In test [1], `Cn1c(Cn2nc(CC(=O)O)c3ccccc3c2=O)nc2ccccc21` had a half-inhibitory concentration (IC50) of 4200 nM.

In turn, `O=C(O)Cc1nn(Cc2nc3cc(Cl)cc(Cl)c3o2)c(=O)c2ccccc12` returned a half-inhibitory concentration (IC50) in test [1] of 32 nM. In the test on Rattus norvegicus [4], this molecule came in with an inhibition in vivo at 10 mg/kg of 63%.

Turning to `O=C(O)Cc1nn(Cc2nc3cc4ccccc4cc3o2)c(=O)c2ccccc12`, the IC50 in test [1] turned out to be 3000 nM.

Regarding `O=C(O)Cc1nn(Cc2csnc2-c2ccccc2)c(=O)c2ccccc12`, in test [1], the concentration for half-maximal inhibition (IC50) came to 10000 nM.

For `O=C(O)Cc1nn(Cc2noc(-c3ccccc3Cl)n2)c(=O)c2ccccc12`, the IC50 in test [1] was found to be 28 nM.

As to `O=C(O)Cc1nn(Cc2nc(-c3ccccc3F)no2)c(=O)c2ccccc12`, the IC50 in test [1] was < 10 nM. This molecule showed an inhibition in vivo at 25 mg/kg with Rattus norvegicus [6] of 69%.

Regarding `O=C(O)Cc1nn(CC(=O)Nc2ccc(C(F)(F)F)cc2)c(=O)c2ccccc12`, the half-maximal inhibitory concentration (IC50) in test [1] was determined as 2100 nM.

In test [1], `O=C(O)Cc1nn(Cc2nc(-c3ccccc3)cs2)c(=O)c2ccccc12` registered an IC50 of 34 nM.

`O=C(O)Cc1nn(Cc2ncc(-c3ccccc3)o2)c(=O)c2ccccc12`: it took 660 nM to reach half-maximal inhibition in test [1] (IC50).

In turn, `O=C(O)Cc1nn(Cc2nc3cc(-c4ccccc4)ccc3o2)c(=O)c2ccccc12` showed an IC50 in test [1] of 6100 nM.

Consider `O=C(O)Cc1nn(CC(=O)Nc2cc(C(F)(F)F)cc(C(F)(F)F)c2)c(=O)c2ccccc12`, for which, in test [1], the half-inhibitory concentration (IC50) was determined as 1100 nM.

Turning to `O=C(O)Cc1nn(Cc2cc3cccnc3s2)c(=O)c2ccccc12`, half-maximal inhibition in test [1] (IC50) was put at 420 nM. The inhibition result with Rattus norvegicus [3] is “inactive”.

In turn, `O=C(O)Cc1nn(Cc2nc(-c3ccccc3)c(-c3ccccc3)o2)c(=O)c2ccccc12` returned an IC50 in test [1] of 4500 nM.

Take `O=C(O)Cc1nn(Cc2cn3ccc(Cl)cc3n2)c(=O)c2ccccc12`: the IC50 in test [1] is 37 nM.

With `O=C(O)Cc1nn(CC(=O)Nc2cc(C(F)(F)F)ccc2Br)c(=O)c2ccccc12`, the IC50 in test [1] was 28 nM.

`O=C(O)Cc1nn(Cc2cc3c(Cl)cccc3s2)c(=O)c2ccccc12` displayed an IC50 in test [1] of 110 nM.

In test [1], `O=C(O)Cc1nn(CC(=O)Nc2ccccc2Cl)c(=O)c2ccccc12` returned an IC50 of 430 nM.

For the molecule `O=C(O)Cc1nn(Cc2nc3ccccc3o2)c(=O)c2ccccc12`, in test [1], 89 nM corresponded to half-maximal inhibition (IC50).

Regarding `O=C(O)Cc1nn(Cc2cc3cc(Cl)ccc3o2)c(=O)c2ccccc12`, the IC50 in test [1] was 150 nM.

As for `O=C(O)Cc1nn(CC(=O)Nc2ccccc2C(F)(F)F)c(=O)c2ccccc12`, half-maximal inhibition in test [1] (IC50) required 5900 nM.

Turning to `O=C(O)Cc1nn(CC(=O)Nc2cc(F)cc(F)c2O)c(=O)c2ccccc12`, in test [1], it took 170 nM to reach half-maximal inhibition (IC50).

Regarding `O=C(O)Cc1nn(Cc2nc3cc(C(F)(F)F)ccc3s2)c(=O)c2ccccc12` [ZOPOLRESTAT], at 10 mg/kg the inhibition in vivo with Rattus norvegicus [4] was 80%.

In turn, `O=C(O)Cc1nn(Cc2nc(-c3ccccc3Cl)no2)c(=O)c2ccccc12` came in with an IC50 in test [1] of 23 nM. In the test with Rattus norvegicus [2], the inhibition entry is “inactive”. Also, in the test on Rattus norvegicus [6], the inhibition in vivo at 25 mg/kg turned out to be 75%.

Turning to `O=C(O)Cc1nn(Cc2nc(-c3ccccc3Cl)ns2)c(=O)c2ccccc12`, the half-inhibitory concentration (IC50) in test [1] came out at 1100 nM.

On to `O=C(O)Cc1nn(Cc2nc3cc(Br)ccc3o2)c(=O)c2ccccc12`, for which inhibition in test [1] was half-maximal at 27 nM (IC50). The molecule also registered an inhibition in vivo at 10 mg/kg with Rattus norvegicus [4] of 67%.

Turning to `O=C(O)Cc1nn(CC(=S)Nc2cc(C(F)(F)F)ccc2Br)c(=O)c2ccccc12`, half-maximal inhibition in test [1] (IC50) was put at 200 nM.

Take `O=C(O)Cc1nn(Cc2cc3cc(Br)ccc3s2)c(=O)c2ccccc12`: the half-inhibitory concentration (IC50) in test [1] is 1000 nM.

In test [1], `O=C(O)Cc1nn(Cc2csc(-c3ccccc3F)n2)c(=O)c2ccccc12` came in with a concentration for half-maximal inhibition (IC50) of 460 nM.

Turning to `O=C(O)Cc1nn(Cc2nc(-c3ccccc3)co2)c(=O)c2ccccc12`, the IC50 in test [1] came out at 3200 nM.

`O=C(O)Cc1nn(CC(=O)Nc2ccccc2)c(=O)c2ccccc12`: the concentration for half-maximal inhibition (IC50) in test [1] is 4900 nM.

For `O=C(O)Cc1nn(CC(=O)Nc2cc(C(F)(F)F)ccc2O)c(=O)c2ccccc12`, the midpoint of inhibition in test [1], the IC50, lay at 200 nM.

Take `O=C(O)Cc1nn(Cc2nc(-c3cccc(F)c3F)no2)c(=O)c2ccccc12`: in test [1], the IC50 was determined as 19 nM. Testing at 25 mg/kg in the test on Rattus norvegicus [6] gave an inhibition in vivo of 89%.

`O=C(O)Cc1nn(Cc2ccc3ccccc3n2)c(=O)c2ccccc12` showed a concentration for half-maximal inhibition (IC50) in test [1] of 59000 nM.

`O=C(O)Cc1nn(Cc2nc3cc(C(F)(F)F)ccc3o2)c(=O)c2ccccc12` yielded a half-inhibitory concentration (IC50) in test [1] of 31 nM. The same molecule returned an inhibition in vivo at 10 mg/kg with Rattus norvegicus [4] of 32%.

For `O=C(O)Cc1nn(C/C(S)=N/c2cccc(C(F)(F)F)c2)c(=O)c2ccccc12`, it took 52 nM to reach half-maximal inhibition in test [1] (IC50).

In test [1], `O=C(O)Cc1nn(CC(=O)Nc2cccc(C(F)(F)F)c2)c(=O)c2ccccc12` yielded a concentration for half-maximal inhibition (IC50) of 19 nM.

Regarding `O=C(O)Cc1nn(Cc2cc3ccccc3s2)c(=O)c2ccccc12`, in test [1], half-maximal inhibition (IC50) required 120 nM. In the test on Rattus norvegicus [7], the inhibition in vivo at 100 mg/kg is 77%.

The molecule `O=C(O)Cc1nn(CC(=O)Nc2cccc(F)c2)c(=O)c2ccccc12` registered an IC50 in test [1] of 22 nM.

For the molecule `O=C(O)Cc1nn(Cc2nc(-c3ccccc3C(F)(F)F)no2)c(=O)c2ccccc12`, inhibition in test [1] was half-maximal at 220 nM (IC50). The molecule further yielded an inhibition in vivo at 25 mg/kg with Rattus norvegicus [6] of 60%.

Turning to `O=C(O)Cc1nn(Cc2nc(-c3ccccn3)no2)c(=O)c2ccccc12`, the midpoint of inhibition in test [1], the IC50, lay at 156 nM. The inhibition result in the test on Rattus norvegicus [2] was “inactive”.

On to `O=C(O)Cc1nn(Cc2cc3ccccc3[nH]2)c(=O)c2ccccc12`, for which, in test [1], the IC50 is 870 nM.

In test [1], `O=C(O)Cc1nn(CC(=O)Nc2cc(C(F)(F)F)cc(C(F)(F)F)c2Br)c(=O)c2ccccc12` returned an IC50 of 2200 nM.

Turning to `O=C(O)Cc1nn(CC(=O)Nc2ccc(Cl)cc2)c(=O)c2ccccc12`, the half-inhibitory concentration (IC50) in test [1] amounted to 440 nM.

The molecule `O=C(O)Cc1nn(Cc2noc(-c3ccccc3C(F)(F)F)n2)c(=O)c2ccccc12` came in with an IC50 in test [1] of 470 nM.

For the molecule `O=C(O)Cc1nn(Cc2nc(-c3ccc(Br)cc3)no2)c(=O)c2ccccc12`, the half-maximal inhibitory concentration (IC50) in test [1] turned out to be 4600 nM.

On to `O=C(O)Cc1nn(Cc2nnc(-c3ccccc3)o2)c(=O)c2ccccc12`, for which it took 3100 nM to reach half-maximal inhibition in test [1] (IC50).

With `O=C(O)Cc1nn(Cc2cc(-c3ccccc3)ns2)c(=O)c2ccccc12`, in test [1], the IC50 was 670 nM.

In turn, `O=C(O)Cc1nn(Cc2nc(-c3ccccc3)no2)c(=O)c2ccccc12` returned an IC50 in test [1] of 160 nM.

In turn, `O=C(O)Cc1nn(C/C(S)=N/c2cccc(Cl)c2)c(=O)c2ccccc12` registered a 50% inhibitory concentration (IC50) in test [1] of 50 nM.

In test [1], `O=C(O)Cc1nn(Cc2nc3ccc(Br)cc3o2)c(=O)c2ccccc12` came in with a half-maximal inhibitory concentration (IC50) of 540 nM.

As to `O=C(O)Cc1nn(Cc2nc3cc(F)cc(F)c3o2)c(=O)c2ccccc12`, half-maximal inhibition in test [1] (IC50) was put at 3.2 nM. Testing at 10 mg/kg with Rattus norvegicus [4] gave an inhibition in vivo of 78%.

In turn, `O=C(O)Cc1nn(Cc2nc(-c3ccc(F)cc3F)no2)c(=O)c2ccccc12` returned a half-maximal inhibitory concentration (IC50) in test [1] of 630 nM. Moreover, the inhibition in vivo at 25 mg/kg in the test with Rattus norvegicus [6] turned out to be 46%.
